The values below come from ChEMBL document CHEMBL1133118 (J Med Chem, 2000).

The target in assay [1] is T1, Adenosine receptor A2b (Homo sapiens, UniProt P29275).
T1 sequence (P29275 whole entry): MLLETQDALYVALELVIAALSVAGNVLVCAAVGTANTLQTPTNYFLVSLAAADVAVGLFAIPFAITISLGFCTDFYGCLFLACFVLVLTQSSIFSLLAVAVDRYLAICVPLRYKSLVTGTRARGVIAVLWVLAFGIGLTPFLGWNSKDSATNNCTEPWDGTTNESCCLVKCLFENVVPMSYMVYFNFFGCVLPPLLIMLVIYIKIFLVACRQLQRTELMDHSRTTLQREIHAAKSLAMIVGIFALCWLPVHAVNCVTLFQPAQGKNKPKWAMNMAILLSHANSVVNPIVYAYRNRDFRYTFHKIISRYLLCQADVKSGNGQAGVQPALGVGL
Kind of assay: Displacement of [3H]DPCPX from Adenosine A2b receptor expressed in […]; range 226-301. The format is cell-based.

Assay [2] has as its target T2, Adenosine receptor A2a (Homo sapiens, UniProt P29274). Kind of assay: Displacement of [3H]-SCH- 58261 from human adenosine A2A receptor expressed in CHO cells; range 1220-1590. The format is cell-based.
Assay [3] addresses T3, Adenosine receptor A1 (Homo sapiens, UniProt P30542).
T3 sequence (P30542 whole entry): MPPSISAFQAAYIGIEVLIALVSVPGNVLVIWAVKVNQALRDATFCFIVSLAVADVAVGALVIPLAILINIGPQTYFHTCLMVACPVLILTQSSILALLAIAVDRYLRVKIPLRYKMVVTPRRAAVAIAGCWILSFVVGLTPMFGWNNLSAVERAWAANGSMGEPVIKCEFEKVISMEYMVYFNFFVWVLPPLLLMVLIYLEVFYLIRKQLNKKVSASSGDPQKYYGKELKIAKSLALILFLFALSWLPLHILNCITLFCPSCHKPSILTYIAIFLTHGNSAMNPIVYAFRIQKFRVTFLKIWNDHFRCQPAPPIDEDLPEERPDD
Kind of assay: Displacement of [3H]DPCPX from human adenosine A1 receptor expressed in CHO cells; range 928-1297. The format is cell-based.

Assay [4] concerns the target T4, Adenosine receptor A3 (Homo sapiens, UniProt P0DMS8).
T4 sequence (P0DMS8 whole entry): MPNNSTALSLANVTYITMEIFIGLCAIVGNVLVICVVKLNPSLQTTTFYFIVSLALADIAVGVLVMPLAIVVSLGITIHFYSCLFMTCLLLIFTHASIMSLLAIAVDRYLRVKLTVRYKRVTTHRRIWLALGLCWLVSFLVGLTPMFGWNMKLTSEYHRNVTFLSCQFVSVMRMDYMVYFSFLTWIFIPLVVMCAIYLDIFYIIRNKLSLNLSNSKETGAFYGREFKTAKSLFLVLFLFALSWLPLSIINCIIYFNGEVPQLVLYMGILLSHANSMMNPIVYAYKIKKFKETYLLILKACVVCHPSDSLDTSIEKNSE
Kind of assay: Inhibition of cAMP accumulation in CHO cells expressing human adenosine A3 receptor; range 1.7-4.2. In kind it is functional, cell-based.

Assay [5] deals with Adenosine receptors; A1 & A3 (Homo sapiens) (UniProt P30542+P0DMS8). Kind of assay: Ratio of binding affinity of human A1 receptor to that of human A3 receptor. The format is protein assay. The procedure, abridged:
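Ki ratio from displacement in CHO membranes, 6–8 concentrations, n=3-6, filtration counting. A1: 1 nM [3H]DPCPX, 50 μg protein, 120 min at 25 °C, nonspecific with 10 μM CHA. A3: 1 nM [3H]MRE3008-F20, 50 μg protein, Tris/10 mM MgCl2 pH 7.4, 120 min at 4 °C, nonspecific with 1 μM MRE3008-F20.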

Assay [6] has as its target Adenosine receptors; A2b & A3 (Homo sapiens) (UniProt P29275+P0DMS8). Kind of assay: Ratio of binding affinity of human A2B receptor to that of human A3 receptor. The format is protein assay. The gist of the method: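 Ki ratio, n=3-6, 6–8 concentrations. A2B in HEK-293 membranes (20 μg): 40 nM [3H]DPCPX, 50 mM Tris HCl, 10 mM MgCl2, 1 mM EDTA, 0.1 mM benzamidine pH 7.4, 2 IU/mL adenosine deaminase, 60 min at 25 °C, nonspecific with 100 μM NECA. A3 in CHO membranes (50 μg): 1 nM [3H]MRE3008-F20, 120 min at 4 °C.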

In assay [7] the target is T5, Adenosine receptor A3 (Homo sapiens) (UniProt P0DMS8).
T5 sequence (whole entry): T4 sequence (P0DMS8 whole entry)
Conditions: CHO, 1 uM.

Assay [8] has as its target T4, Adenosine receptor A3. Kind of assay: biochemical.
For assay [9], the target named is T2, Adenosine receptor A2a. Kind of assay: Displacement of [3H]-SCH- 58261 from human adenosine A2A receptor expressed in CHO cells; range 1.4-2.1. In kind it is cell-based. The procedure, abridged: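 CHO membranes expressing human A2A receptor (50 μg protein) in 50 mM Tris HCl, 10 mM MgCl2, pH 7.4, competed against [3H]SCH 58261. At least 6–8 test concentrations were used, with 60 min incubation at 25 °C. Nonspecific binding defined by 50 μM NECA; n=3-6.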

Assay [10] addresses T3, Adenosine receptor A1. Kind of assay: Displacement of [3H]DPCPX from human adenosine A1 receptor expressed in CHO cells; range 11-17. In kind it is cell-based.
The target in assay [11] is T5, Adenosine receptor A3 (Homo sapiens). Kind of assay: Percentage of blockade by 1 uM of the inhibition by 100 nM IB-MECA-inhibited cAMP accumulation in CHO cells expressing human adenosine A3 receptor. The format is functional, cell-based. The gist of the method:
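CHO cells stably expressing human A3 receptor; membranes in 50 mM Tris HCl, 10 mM MgCl2, 1 mM EDTA pH 7.4 with 5 μM GTP, 0.5 mM […] and 2.0 IU/mL adenosine deaminase. Preincubated 10 min at 37 °C, then IB-MECA (100 nM) and/or antagonist with 1 mM ATP and 10 μM forskolin for 10 min. Boiled 2 min. cAMP read by [3H]cAMP competition with adrenal binding protein.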

The target in assay [12] is T4, Adenosine receptor A3. Kind of assay: biochemical. The source holds these as a separate data set.
Assay [13] deals with T1, Adenosine receptor A2b. Kind of assay: Displacement of [3H]DPCPX from Adenosine A2b receptor expressed in HEK-293 cells; range 40-69.
Assay [14] addresses T1, Adenosine receptor A2b. Kind of assay: Displacement of [3H]DPCPX from Adenosine A2b receptor expressed in CHO cells. The format is cell-based.
In assay [15] the target is T2, Adenosine receptor A2a. Kind of assay: Displacement of [3H]-SCH- 58261 from human adenosine A2A receptor expressed in CHO cells. The format is cell-based.
Assay [16] addresses T3, Adenosine receptor A1. Kind of assay: Displacement of [3H]DPCPX from human adenosine A1 receptor expressed in CHO cells; range 2894-3460. The format is cell-based.
In assay [17] the target is T4, Adenosine receptor A3. Kind of assay: Displacement of [3H]MRE3008-F20 from human adenosine A3 receptor expressed in CHO cells; range 34-76. In kind it is cell-based.
The target in assay [18] is T3, Adenosine receptor A1. Kind of assay: Displacement of [3H]DPCPX from human adenosine A1 receptor expressed in CHO cells; range 327-462. In kind it is cell-based.
For assay [19], the target named is T2, Adenosine receptor A2a. Kind of assay: Displacement of [3H]-SCH- 58261 from human adenosine A2A receptor expressed in CHO cells; range 3420-3788. In kind it is cell-based.
The target in assay [20] is T1, Adenosine receptor A2b. Kind of assay: Displacement of [3H]DPCPX from Adenosine A2b receptor expressed in […]; range 1681-1961. In kind it is cell-based.
Assay [21] concerns the target T4, Adenosine receptor A3. Kind of assay: biochemical. This is another data set of the same source.

T2 sequence (P29274 whole entry): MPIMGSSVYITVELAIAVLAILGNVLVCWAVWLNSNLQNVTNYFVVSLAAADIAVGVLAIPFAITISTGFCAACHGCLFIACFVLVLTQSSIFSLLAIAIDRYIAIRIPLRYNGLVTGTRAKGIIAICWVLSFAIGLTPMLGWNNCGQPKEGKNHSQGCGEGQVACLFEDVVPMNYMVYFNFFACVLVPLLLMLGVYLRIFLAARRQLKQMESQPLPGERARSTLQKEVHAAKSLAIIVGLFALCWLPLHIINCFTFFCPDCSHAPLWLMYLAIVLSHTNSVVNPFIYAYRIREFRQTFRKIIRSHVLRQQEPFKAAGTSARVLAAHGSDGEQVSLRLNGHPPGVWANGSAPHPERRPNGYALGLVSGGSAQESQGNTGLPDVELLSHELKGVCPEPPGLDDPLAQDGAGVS

With `COc1ccc(NC(=O)Nc2nc3nn(C)cc3c3nc(-c4ccco4)nn23)cc1`, the inhibition constant (Ki) amounted to 261 nM in assay [1], 1390 nM in [2], 1100 nM in [3] and 0.2 nM in assay [8]. In [4], this compound gave an IC50 of 2.7 nM. Moreover, the Ratio was 5480 in assay [5] and 1300 in assay [6]. The inhibition in [7] was 94%.

As for `CCCCn1cc2c(nc(N)n3nc(-c4ccco4)nc23)n1`, the Ki came to 1.6 nM in [9], 14 nM in [10], 600 nM in assay [12] and 53 nM in [13]. For the same compound, the Ratio amounted to 0.02 in assay [5] and 0.09 in assay [6]. The inhibition in assay [11] amounted to 15%.

Turning to `O=C(Nc1cccc(Cl)c1)Nc1nc2nn(CCc3cccc4ccccc34)cc2c2nc(-c3ccco3)nn12`, the Ki in assay [14] is above 10000 nM; in [15] it was above 10000 nM; in [16], 3160 nM; in assay [17] it was 51 nM. Moreover, the Ratio was 62 in assay [5] and above 196 in assay [6]. Besides, the inhibition in assay [11] is 40%.

Regarding `O=C(Nc1cccc(Cl)c1)Nc1nc2nn(CCc3cc(Br)c(Br)cc3Br)cc2c2nc(-c3ccco3)nn12`, the inhibition constant Ki worked out at 389 nM in assay [18], 3600 nM in assay [19], 1820 nM in [20] and 71 nM in assay [21]. Also, the Ratio in assay [5] amounted to 5.5; in assay [6] it was 26. The same compound yielded an inhibition in assay [11] of 32%.
